# Screening results from PubChem BioAssay.
# Shown are actives, neighbours in structure and some others; about 4.7% of the full set was active somewhere.
# aSyn UTR inh = MLPCN primary screen, SNCA 5' untranslated region | alpha-synuclein 5'UTR reporter, inhibitor activity | inhibition, % (tested at 7.5 µM) | 300,000 tested, 0.82% active | AID 1813, 2009; in the data active means inhibition above about 60%;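 further: H4 neuroglioblastoma cells stably carrying SNCA 5'UTR luciferase fusion; 0% = DMSO wells and 100% = positive control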
# IMP-1 inh-1 = IMP-1 metallo-beta-lactamase inhibitors, primary screen, biochemical, epi-absorbance readout, Pseudomonas aeruginosa enzyme | AID 1556, 2009 | 290,000 tested, 0.45% active | metallo-beta-lactamase IMP-1 (Pseudomonas aeruginosa) | purified IMP-1, nitrocefin hydrolysis, epi-absorbance fluorescence | inhibition, % at 5.6 µM;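 active means inhibition above the mean plus 3 SD of all compounds in the same screening run, cut at about 4.5% in these data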;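 further: 0% = IMP-1 with DMSO and 100% = DMSO wells lacking enzyme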
#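 System: purified IMP-1 / Input: IMP-1 dispensed at 0.2 nM / Medium: 50 mM HEPES pH 7.1, 50 µM ZnSO4, 0.05% Brij 35 / Timing: 15 min enzyme–compound preincubation, then 25 min nitrocefin reaction, 25 °C / Technique: plate fluorescence quenching by hydrolysis product, ex 480/em 530 nm / Repeats: singlicate testing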
# VIM-2 inh = VIM-2 metallo-beta-lactamase inhibitors, primary screen, biochemical, epi-absorbance readout, Pseudomonas aeruginosa enzyme; purified VIM-2, nitrocefin hydrolysis, epi-absorbance fluorescence; inhibition, % at 5.6 µM; 290,000 tested, 0.89% active; AID 1527, 2009;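 active means inhibition above the mean of all tested compounds plus 3 SD, cutoff set per screening run, cut at about 7.5% in these data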;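 further: red hydrolysis product quenches plate fluorescence so inhibitors raise well fluorescence; 0% = enzyme with DMSO and 100% = DMSO without enzyme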
# Jurkat NFkB inh = inhibitors of induced NF-kB luciferase reporter, primary screen, TCR NF-kB activation inhibitor project, cell-based, luminescence, uHTS. Jurkat, PMA/ionomycin-induced NF-kB luciferase reporter. inhibition, % at 4 µM. 330,000 tested, 0.53% active; in the data active means inhibition above about 50%
# 697 NFkB inh = inhibitors of PMA/ionomycin-induced NF-kB reporter, 697 cells, primary screen, B-cell NF-kB inhibitor project, cell-based, luminescence, uHTS; 330,000 tested, 0.33% active; AID 435022, 2010; 697 B-cell NF-kB luciferase reporter, 16 h; inhibition, % at 4 µM; in the data active means inhibition above about 35%
# Mdm2 MdmX PPI = inhibitors of human Mdm2-MdmX association, primary screen, cell-based, luminescence, split luciferase, SaOS-2, uHTS. AID 485346, 2010. inhibition, % at 8 µM. Protein Mdm4 (Homo sapiens) + E3 ubiquitin-protein ligase Mdm2 (Homo sapiens), …. SaOS-2 split-luciferase Mdm2/MdmX complementation. 330,000 tested, 3% active;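 active means inhibition of at least 50% at 8 µM in the primary screen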
# IMP-1 inh-2 = IMP-1 metallo-beta-lactamase inhibitors, confirmation, selectivity assay for selective VIM-2 inhibitor project, biochemical, epi-absorbance readout, triplicate. shares compounds with VIM-2 inh. purified IMP-1, nitrocefin hydrolysis, epi-absorbance fluorescence. inhibition, % at 5.6 µM. 1,300 tested, under 10 active. AID 1856, 2009; call rule not given here;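 further: 0% = enzyme with vehicle and 100% = vehicle without enzyme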
# VIM-2 FRET inh = VIM-2 inhibitors in FRET format, confirmation, artefact control for selective VIM-2 inhibitor project, biochemical, epi-absorbance artifact exclusion | shares compounds with VIM-2 inh | purified VIM-2, CCF2 FRET substrate hydrolysis | inhibition, % at 5.6 µM | 1,300 tested, 23% active;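 active means inhibition above the mean of all tested compounds plus 3 SD, cut at about 19% in these data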;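 further: 0% = VIM-2 plus DMSO and 100% = no enzyme wells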
# TEM-1 counter = TEM-1 serine beta-lactamase inhibitors, counter-screen for VIM-2 inhibitor project, biochemical, epi-absorbance, HTS; AID 1866, 2009; Purified TEM-1, nitrocefin hydrolysis, epi-absorbance fluorescence; inhibition, % at 5.6 µM; 1,300 tested, 3% active; shares compounds with VIM-2 inh;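 active means inhibition above that campaign's mean inhibition plus 3 SD, cut at about 0.46% in these data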;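 further: 0% = TEM-1 with DMSO and 100% = TEM-1 with 100 µM potassium clavulanate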
# Target sequence (P62593 whole entry, looked up): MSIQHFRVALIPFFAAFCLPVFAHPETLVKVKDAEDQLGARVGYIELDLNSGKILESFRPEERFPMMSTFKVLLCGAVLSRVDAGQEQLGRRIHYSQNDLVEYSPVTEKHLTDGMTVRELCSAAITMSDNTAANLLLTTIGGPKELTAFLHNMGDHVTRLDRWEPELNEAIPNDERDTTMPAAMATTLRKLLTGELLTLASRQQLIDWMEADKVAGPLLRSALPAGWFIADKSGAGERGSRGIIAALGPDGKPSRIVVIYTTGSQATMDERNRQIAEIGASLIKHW
# VIM-2 inh conf = VIM-2 metallo-beta-lactamase inhibitors, confirmation, biochemical, epi-absorbance, hits shared with IMP-1 screen. shares compounds with VIM-2 inh. purified VIM-2, nitrocefin hydrolysis. inhibition, % at 5.6 µM. 1,300 tested, 96% active;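 active means inhibition of the VIM-2 beta-lactamase enzyme above about 11% from the earlier first-round screen, limit read from the data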;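 further: 0% = VIM-2 with DMSO and 100% = buffer wells without enzyme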
# Mdm2 MdmX conf = Mdm2-MdmX complex disruptors, retested hits, confirmation, luminescence, single concentration. Mdm2-MdmX binding, luminescent assay. shares compounds with Mdm2 MdmX PPI. inhibition, % at 8 µM. AID 489028, 2010. 10,000 tested, 55% active; in the data active means inhibition above about 40%
# Full FLuc ctr = full-length luciferase signal inhibition, confirmation, counter-screen for Mdm2/MdmX interaction inhibitor project, cell-based, single concentration, SaOS-2; 6,200 tested, 77% active; inhibition, % at 8 µM; shares compounds with Mdm2 MdmX PPI; SaOS-2 full-length luciferase counterscreen, luminescence;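 active means mean inhibition at 8 µM reaching about 37%, which flags the compound as non-specific, limit read from the data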;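 further: p53-null SaOS-2 cells with luciferase driven by a doxycycline-inducible promoter; compound on cells about two nights before reading with doxycycline added after day one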
# Numbers without * were called inactive; nt = no result shown.
SMILES,aSyn UTR inh,IMP-1 inh-1,VIM-2 inh,Jurkat NFkB inh,697 NFkB inh,Mdm2 MdmX PPI,IMP-1 inh-2,VIM-2 FRET inh,TEM-1 counter,VIM-2 inh conf,Mdm2 MdmX conf,others
Clc1ccc(-c2csc(=Nc3cccnc3)n2CCCn2ccnc2)cc1Cl,-3,-1,30*,-7,-36,66*,-3,-28,-8,35*,36,Full FLuc ctr=55*
O=C1Nc2cc(C(=O)NCCCN3CCOCC3)ccc2S/C1=C/c1cccc(Cl)c1,-4,-2,29*,9,-6,73*,-2,49*,-7,33*,2,
CN(C)CCN(CC1CCCN(Cc2ccccc2F)C1)C(=O)c1ccc(F)cc1 (stereo unspecified),-6,0,-1,-8,8,15,nt,nt,nt,nt,nt,
S=c1[nH]nc(Cc2ccccc2)n1Cc1ccco1,5,-1,1,-13,12,-22,nt,nt,nt,nt,nt,
NC(N)=Nc1nc(-c2ccccc2)c2ccccc2n1,13,-3,14*,39,-8,62*,-3,-6,-4,27*,39,
CCNC(=O)NCc1c(C)c(C)n(Cc2ccccc2)c1-n1cccc1,10,-2,-4,-7,-24,1,nt,nt,nt,nt,nt,
Cc1ccccc1Nc1nnc(SCC(=O)NCc2cccs2)s1,6,-1,3,9,-2,-27,nt,nt,nt,nt,nt,
COc1cc(C(=O)NC2CCCc3ccccc32)cc(OC)c1OC (stereo unspecified),10,-2,0,-1,9,40,nt,nt,nt,nt,nt,
COc1cccc2oc3ccc(C#CC4(N)CCCCC4)cc3c(=O)c12,-62,-1,15*,-87,-82,96*,-3,-2,-6,20*,-8,
CCOC(=O)CNc1nc(C(C)(C)C)nc2c1nnn2Cc1ccccc1,18,-3,-2,19,-19,5,nt,nt,nt,nt,nt,
CN1CCN(Cc2cc(COCc3ccccc3)c3cccnc3c2O)CC1,99*,-2,12*,4,-39,60*,-3,33*,-5,33*,75*,Full FLuc ctr=30
Cc1noc(C)c1COc1ccc(CC(=O)NCCc2ccccn2)cc1,4,-3,-3,-13,14,-6,nt,nt,nt,nt,nt,
CN1CCN(c2cc(N3CCN(C(=O)c4ccco4)CC3)c3c4c(onc24)-c2ccccc2C3=O)CC1,-2,0,17*,9,30,100*,-2,-12,-10,24*,74*,Full FLuc ctr=24
